Reference: ChEMBL document CHEMBL4052683, “The discovery of benzoxazine sulfonamide inhibitors of NaV1.7: Tools that bridge efficacy and target engagement” (Bioorg Med Chem Lett, 2017)
Calls of active or inactive are those of the source. The rule behind the calls is not given here.

What was measured:
[1] = target: T1, Sodium channel protein type 9 subunit alpha (Homo sapiens, UniProt Q15858); experiment: Inhibition of human NaV1.7 expressed in HEK293 cells at holding potential of -125 mV with test potentials to -10 mV by whole cell voltage clamp method; format: cell-based
T1 sequence (Q15858 whole entry): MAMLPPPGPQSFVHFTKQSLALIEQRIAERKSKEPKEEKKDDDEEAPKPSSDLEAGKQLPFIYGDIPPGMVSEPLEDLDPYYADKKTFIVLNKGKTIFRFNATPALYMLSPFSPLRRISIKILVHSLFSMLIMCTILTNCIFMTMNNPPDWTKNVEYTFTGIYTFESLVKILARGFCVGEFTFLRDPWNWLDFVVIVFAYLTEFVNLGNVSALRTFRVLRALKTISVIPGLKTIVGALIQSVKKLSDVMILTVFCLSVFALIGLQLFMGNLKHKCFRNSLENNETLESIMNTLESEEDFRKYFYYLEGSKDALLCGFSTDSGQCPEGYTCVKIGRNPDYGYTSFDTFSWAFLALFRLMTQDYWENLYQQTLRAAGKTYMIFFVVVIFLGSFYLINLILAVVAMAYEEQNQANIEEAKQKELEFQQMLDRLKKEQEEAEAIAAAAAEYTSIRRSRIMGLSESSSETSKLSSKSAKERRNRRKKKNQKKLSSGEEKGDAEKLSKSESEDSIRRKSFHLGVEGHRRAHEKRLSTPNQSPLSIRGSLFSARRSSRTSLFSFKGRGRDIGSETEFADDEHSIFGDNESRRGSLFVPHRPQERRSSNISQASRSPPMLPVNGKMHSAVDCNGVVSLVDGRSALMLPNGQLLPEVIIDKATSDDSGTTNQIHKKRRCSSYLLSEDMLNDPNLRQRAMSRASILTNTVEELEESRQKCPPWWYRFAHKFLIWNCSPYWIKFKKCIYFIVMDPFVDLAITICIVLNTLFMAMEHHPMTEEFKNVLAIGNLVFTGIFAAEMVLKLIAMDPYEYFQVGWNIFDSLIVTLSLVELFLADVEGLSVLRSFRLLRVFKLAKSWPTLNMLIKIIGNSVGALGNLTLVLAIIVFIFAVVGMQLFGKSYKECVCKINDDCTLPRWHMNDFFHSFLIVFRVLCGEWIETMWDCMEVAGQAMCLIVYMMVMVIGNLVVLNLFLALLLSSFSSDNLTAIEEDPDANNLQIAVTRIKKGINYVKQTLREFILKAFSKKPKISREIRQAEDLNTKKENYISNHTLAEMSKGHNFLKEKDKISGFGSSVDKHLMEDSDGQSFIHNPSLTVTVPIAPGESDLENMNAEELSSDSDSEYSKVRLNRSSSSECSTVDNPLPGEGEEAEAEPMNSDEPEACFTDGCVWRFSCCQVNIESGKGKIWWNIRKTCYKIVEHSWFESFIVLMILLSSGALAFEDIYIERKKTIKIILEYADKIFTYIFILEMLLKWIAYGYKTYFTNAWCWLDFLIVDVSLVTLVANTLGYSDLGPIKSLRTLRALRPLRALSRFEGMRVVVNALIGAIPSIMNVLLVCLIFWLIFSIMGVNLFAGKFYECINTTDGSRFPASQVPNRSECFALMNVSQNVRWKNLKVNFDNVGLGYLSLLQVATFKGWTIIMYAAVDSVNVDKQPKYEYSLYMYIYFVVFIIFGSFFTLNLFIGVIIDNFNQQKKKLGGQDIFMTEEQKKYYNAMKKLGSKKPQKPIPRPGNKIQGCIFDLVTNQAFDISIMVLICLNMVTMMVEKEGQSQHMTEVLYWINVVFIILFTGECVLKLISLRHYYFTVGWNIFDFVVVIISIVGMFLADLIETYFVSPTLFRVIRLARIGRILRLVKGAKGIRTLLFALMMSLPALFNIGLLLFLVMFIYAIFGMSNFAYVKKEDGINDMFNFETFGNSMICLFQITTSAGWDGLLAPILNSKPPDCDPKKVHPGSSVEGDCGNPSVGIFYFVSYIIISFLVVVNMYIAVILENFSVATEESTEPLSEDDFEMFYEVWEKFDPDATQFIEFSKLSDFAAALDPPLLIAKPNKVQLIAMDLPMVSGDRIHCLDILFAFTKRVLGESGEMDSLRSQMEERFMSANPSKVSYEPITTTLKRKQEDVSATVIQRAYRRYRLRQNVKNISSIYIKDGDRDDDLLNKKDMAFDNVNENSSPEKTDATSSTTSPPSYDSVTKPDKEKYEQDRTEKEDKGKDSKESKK

[2] = target: Sodium channel protein type 5 subunit alpha (Homo sapiens, UniProt Q14524); experiment: Inhibition of human NaV1.5 expressed in […] cells at holding potential of -125 mV with test potentials to -10 mV by whole cell voltage clamp method; format: cell-based
Chain of Sodium channel protein type 5 subunit alpha (Q14524 whole entry): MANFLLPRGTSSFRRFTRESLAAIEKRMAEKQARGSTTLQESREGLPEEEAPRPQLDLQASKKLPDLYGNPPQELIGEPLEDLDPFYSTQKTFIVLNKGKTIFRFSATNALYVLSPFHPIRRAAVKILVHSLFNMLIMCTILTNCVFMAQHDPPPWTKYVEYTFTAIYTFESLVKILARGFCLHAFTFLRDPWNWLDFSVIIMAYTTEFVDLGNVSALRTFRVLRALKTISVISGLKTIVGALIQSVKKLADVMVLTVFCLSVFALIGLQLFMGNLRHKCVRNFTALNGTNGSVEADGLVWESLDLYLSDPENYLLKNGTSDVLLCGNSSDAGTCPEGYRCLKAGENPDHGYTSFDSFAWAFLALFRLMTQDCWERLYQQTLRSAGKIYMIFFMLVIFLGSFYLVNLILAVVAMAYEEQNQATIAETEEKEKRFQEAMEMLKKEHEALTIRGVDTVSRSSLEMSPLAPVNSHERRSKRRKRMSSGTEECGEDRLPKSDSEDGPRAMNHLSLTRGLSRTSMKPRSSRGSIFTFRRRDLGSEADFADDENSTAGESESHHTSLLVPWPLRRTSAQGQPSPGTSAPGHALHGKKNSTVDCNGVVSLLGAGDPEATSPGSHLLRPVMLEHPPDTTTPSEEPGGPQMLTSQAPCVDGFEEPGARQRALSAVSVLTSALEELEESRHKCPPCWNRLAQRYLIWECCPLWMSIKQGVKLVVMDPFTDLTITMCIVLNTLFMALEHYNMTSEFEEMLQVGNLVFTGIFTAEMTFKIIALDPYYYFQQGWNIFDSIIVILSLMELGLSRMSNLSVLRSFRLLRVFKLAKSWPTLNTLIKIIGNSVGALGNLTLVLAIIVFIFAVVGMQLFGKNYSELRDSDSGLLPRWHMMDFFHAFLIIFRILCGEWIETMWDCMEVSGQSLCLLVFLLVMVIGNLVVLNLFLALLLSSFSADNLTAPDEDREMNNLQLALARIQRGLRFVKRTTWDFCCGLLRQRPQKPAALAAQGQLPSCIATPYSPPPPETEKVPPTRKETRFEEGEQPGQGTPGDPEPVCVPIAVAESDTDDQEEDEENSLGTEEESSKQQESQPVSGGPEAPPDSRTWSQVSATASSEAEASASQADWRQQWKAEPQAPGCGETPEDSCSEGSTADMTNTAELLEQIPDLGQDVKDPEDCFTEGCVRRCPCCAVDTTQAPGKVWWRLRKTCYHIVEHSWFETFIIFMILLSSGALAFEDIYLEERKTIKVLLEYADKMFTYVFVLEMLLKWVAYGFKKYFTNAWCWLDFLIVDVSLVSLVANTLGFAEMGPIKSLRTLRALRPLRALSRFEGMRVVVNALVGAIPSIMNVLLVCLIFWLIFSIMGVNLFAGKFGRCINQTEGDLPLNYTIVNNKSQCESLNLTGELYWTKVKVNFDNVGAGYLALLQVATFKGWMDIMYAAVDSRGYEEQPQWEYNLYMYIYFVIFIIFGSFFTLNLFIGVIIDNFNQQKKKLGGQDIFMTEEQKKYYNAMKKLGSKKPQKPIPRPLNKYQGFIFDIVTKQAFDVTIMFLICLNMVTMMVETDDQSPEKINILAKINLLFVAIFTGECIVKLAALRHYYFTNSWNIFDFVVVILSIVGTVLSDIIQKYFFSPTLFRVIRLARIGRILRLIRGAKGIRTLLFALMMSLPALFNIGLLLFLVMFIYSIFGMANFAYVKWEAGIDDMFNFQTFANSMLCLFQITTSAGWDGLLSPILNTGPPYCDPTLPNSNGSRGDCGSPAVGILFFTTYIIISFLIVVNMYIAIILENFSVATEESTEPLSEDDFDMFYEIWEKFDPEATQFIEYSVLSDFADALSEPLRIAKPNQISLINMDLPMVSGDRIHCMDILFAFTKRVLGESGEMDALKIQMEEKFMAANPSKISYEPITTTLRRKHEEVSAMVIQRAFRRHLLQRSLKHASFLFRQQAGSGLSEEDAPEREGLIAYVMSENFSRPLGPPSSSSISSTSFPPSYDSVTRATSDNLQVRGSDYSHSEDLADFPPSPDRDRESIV

[3] = Clearance in rat at 0.5 mg/kg, iv by LC-MS/MS method; format: ADME, organism-based; settings: in vivo
Summary of the method: (§1)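 Male rats got 0.5 mg/kg IV as a DMSO solution. Unbound clearance was taken as rat clearance divided by the unbound fraction from equilibrium dialysis.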

[4] = Clearance in pooled rat liver microsomes at 1 uM in presence of NADPH by LC-MS/MS method; format: ADME, microsome; settings: read-out: CLH
[5] = Unbound fraction in rat plasma at 5 uM by ultracentrifugation and LC-MS/MS method; format: ADME, cell-free
[6] = Inhibition of cynomolgus monkey NaV1.7 by whole cell voltage clamp method; settings: Macaca fascicularis
Summary of the method: (§2)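 PatchXpress electrophysiology was run with a protocol giving about 20% channel inactivation. At least four concentrations at half-log spacing were applied one at a time, with washout, current recovery and holding voltage reset between each. Data were pooled from at least 10 cells, with 2–3 points per concentration, and fitted with a 4-parameter Hill curve to give one IC50.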

[7] = target: Sodium channel protein type 9 subunit alpha (Mus musculus, UniProt Q62205); experiment: Inhibition of mouse NaV1.7 by whole cell voltage clamp method; summary of the method: as §2
[8] = AUC (infinity) in rat at 0.5 mg/kg, iv by LC-MS/MS method; format: ADME, organism-based; design: dose 0.5 mg/kg, time infinity, route intravenous; settings: in vivo; summary of the method: as §1
[9] = AUC (infinity) in mouse at 30 mg/kg, po by LC-MS/MS method; format: ADME, organism-based; design: dose 30 mg/kg, time infinity, route oral; settings: in vivo
[10] = Half life in rat at 10 mg/kg, po by LC-MS/MS method; format: ADME, organism-based; settings: in vivo
[11] = Tmax in mouse at 30 mg/kg, po by LC-MS/MS method; format: ADME, organism-based; settings: in vivo
[12] = Oral bioavailability in rat at 10 mg/kg by LC-MS/MS method; format: ADME, organism-based; settings: in vivo
Plasma [13] = experiment: Plasma concentration in Sprague-Dawley rat model of formalin-induced nociception behavior at 10 mg/kg, po; format: ADME, organism-based; settings: in vivo
Summary of the method: (§3)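 Sprague Dawley rats got 10, 30 or 100 mg/kg PO in 30% (w/v) hydroxypropyl β-cyclodextrin, pH 10.0 with KOH. Total phase II formalin-induced flinches were counted. Morphine sulfate 2 mg/kg SC served as control. Unbound plasma levels were measured and compared with the rat NaV1.7 IC50.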

Plasma [14] = experiment: Plasma concentration in C57BL/6 mouse model of formalin-induced nociception behavior at 60 mg/kg, po; format: ADME, organism-based; settings: in vivo
Summary of the method: (§4)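 Male C57BL/6 mice got 30, 60 or 100 mg/kg PO in 30% (w/v) hydroxypropyl β-cyclodextrin in water, pH 10.0 with KOH. Formalin (2%) was injected subcutaneously into the dorsal hind paw, and total phase II paw licking and lifting were scored. Morphine sulfate 3 mg/kg SC served as control. Unbound plasma concentration was divided by the mouse NaV1.7 IC50.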

[15] = Ratio of unbound plasma concentration in Sprague-Dawley rat model of formalin-induced nociception behavior at 30 mg/kg, po to IC50 for rat Nav1.7 by whole cell voltage clamp method
Summary of the method: (§5)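 Total phase II formalin-induced flinches were scored. Unbound plasma concentration was determined at each dose and related to the rat NaV1.7 IC50.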

[16] = Ratio of unbound plasma concentration in Sprague-Dawley rat model of formalin-induced nociception behavior at 100 mg/kg, po to IC50 for rat Nav1.7 by whole cell voltage clamp method; summary of the method: as §5
[17] = Ratio of unbound plasma concentration in C57BL/6 mouse model of formalin-induced nociception behavior at 60 mg/kg, po to IC50 for mouse Nav1.7 by whole cell voltage clamp method
Summary of the method: (§6)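 The formalin arm received 2% formalin subcutaneously into the dorsal hind paw, and total phase II licking and lifting was scored. The pruritus arm was dosed 120 min before histamine (8.15mM, intradermal, nape of neck), and scratch bouts were counted over 0-30 min. Unbound plasma concentration was determined at each dose.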

[18] = Ratio of unbound plasma concentration in C57BL/6 mouse model of formalin-induced nociception behavior at 100 mg/kg, po to IC50 for mouse Nav1.7 by whole cell voltage clamp method; summary of the method: as §4
[19] = Ratio of unbound plasma concentration in C57BL/6 mouse model of histamine-induced pruritus at 30 mg/kg, po to IC50 for mouse Nav1.7 by whole cell voltage clamp method; summary of the method: as §6
Rattus norvegicus = experiment: Analgesic activity in Sprague-Dawley rat model of formalin-induced nociception behavior assessed as reduction in formalin-evoked paw flinching at 30 mg/kg, po; format: functional; summary of the method: as §3
Mus musculus [20] = experiment: Analgesic activity in C57BL/6 mouse model of formalin-induced nociception behavior assessed as reduction in formalin-evoked paw lifting/licking at 30 mg/kg, po; format: functional; summary of the method: as §4
Mus musculus [21] = experiment: Analgesic activity in C57BL/6 mouse model of formalin-induced nociception behavior assessed as reduction in formalin-evoked paw lifting/licking at 60 mg/kg, po; format: functional; summary of the method: as §4
Mus musculus [22] = experiment: Anti-pruritic activity in C57BL/6 mouse model of histamine-induced pruritus assessed as reduction in histamine-induced scratching at 60 mg/kg, po dosed 120 mins before test; format: functional
Summary of the method: (§7)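 Male C57BL/6 mice got 30, 60 or 100 mg/kg PO in 30% hydroxypropyl β-cyclodextrin, pH 10.0, 120 min before the test. Histamine (8.15mM) was given intradermally to the nape of the neck just before testing, and scratch bouts were counted over 0–30 min. Diphenhydramine 30 mg/kg PO in water, 90 min before, served as control. Unbound plasma concentrations were measured.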

Mus musculus [23] = experiment: Anti-pruritic activity in C57BL/6 mouse model of histamine-induced pruritus assessed as reduction in histamine-induced scratching at 100 mg/kg, po dosed 120 mins before test; format: functional; summary of the method: as §7
Plasma [24] = experiment: Unbound plasma concentration in Sprague-Dawley rat model of formalin-induced nociception behavior at 30 mg/kg, po; format: ADME, organism-based; settings: in vivo; summary of the method: as §5
Plasma [25] = experiment: Unbound plasma concentration in C57BL/6 mouse model of formalin-induced nociception behavior at 30 mg/kg, po; format: ADME, organism-based; settings: in vivo; summary of the method: as §6
Plasma [26] = experiment: Unbound plasma concentration in C57BL/6 mouse model of histamine-induced pruritus at 30 mg/kg, po; format: ADME, organism-based; settings: in vivo; summary of the method: as §6
[27] = target: Histamine H1 receptor (Homo sapiens) (UniProt P35367); experiment: Displacement of [3H]pyrilamine from human recombinant histamine H1 receptor expressed in HEK293 cells at 10 uM by radioligand displacement assay; format: cell-based
Chain of Histamine H1 receptor (Homo sapiens) (P35367 whole entry): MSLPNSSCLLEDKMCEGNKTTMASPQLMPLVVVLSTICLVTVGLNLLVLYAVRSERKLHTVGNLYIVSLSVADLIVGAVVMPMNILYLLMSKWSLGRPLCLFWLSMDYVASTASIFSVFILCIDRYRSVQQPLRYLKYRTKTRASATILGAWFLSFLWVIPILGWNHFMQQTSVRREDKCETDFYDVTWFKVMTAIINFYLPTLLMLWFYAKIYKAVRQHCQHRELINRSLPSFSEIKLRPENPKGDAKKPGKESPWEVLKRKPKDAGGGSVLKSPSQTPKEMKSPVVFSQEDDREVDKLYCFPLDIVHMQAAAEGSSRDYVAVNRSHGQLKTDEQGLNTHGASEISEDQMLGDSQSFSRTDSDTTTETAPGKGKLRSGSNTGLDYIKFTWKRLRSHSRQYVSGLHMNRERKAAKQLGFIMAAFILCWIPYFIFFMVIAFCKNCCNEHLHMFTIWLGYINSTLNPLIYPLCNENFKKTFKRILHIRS

[28] = target: Histamine H3 receptor (Homo sapiens) (UniProt Q9Y5N1); experiment: Displacement of [3H]N-alpha-Me-histamine from human recombinant histamine H3 receptor expressed in CHO cells at 10 uM by radioligand displacement assay; format: cell-based
Chain of Histamine H3 receptor (Homo sapiens) (Q9Y5N1 whole entry): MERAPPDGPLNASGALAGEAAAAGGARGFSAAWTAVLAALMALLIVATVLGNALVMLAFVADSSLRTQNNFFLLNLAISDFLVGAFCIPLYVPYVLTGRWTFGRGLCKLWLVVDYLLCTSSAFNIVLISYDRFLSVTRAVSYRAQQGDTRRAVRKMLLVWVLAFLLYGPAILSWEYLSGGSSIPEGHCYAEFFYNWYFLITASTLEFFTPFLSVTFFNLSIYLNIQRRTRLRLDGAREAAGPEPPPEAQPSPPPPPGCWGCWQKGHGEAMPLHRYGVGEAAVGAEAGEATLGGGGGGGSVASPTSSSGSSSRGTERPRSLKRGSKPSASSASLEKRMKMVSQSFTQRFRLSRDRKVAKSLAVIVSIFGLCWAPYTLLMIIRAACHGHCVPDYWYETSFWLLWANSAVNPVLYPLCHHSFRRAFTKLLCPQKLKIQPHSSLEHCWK

[29] = target: T1, Sodium channel protein type 9 subunit alpha; experiment: Displacement of (P)-1-(30-chloro-2-fluoro-5,50-dimethoxy-[1,10biphenyl]-4-yl)-N-(isoxazol-3-yl)-2-oxo-1,2-dihydroquinoline-6-sulfonamide[50-methoxy-C3H3] from human NaV1.7 expressed in HEK293 cell membranes incubated for 1 hr by beta counting method
Summary of the method: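 Human NaV1.7 radioligand displacement using the tritiated 5'-methoxy-labelled dihydroquinoline sulfonamide ligand, which binds the VSDIV pocket.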

IC50 [1]: 140 nM
clearance [3]: 10 mL/min/kg
microsomal CLint at 1 µM [4]: < 14 µL/min/mg
fraction unbound at 5 µM [5]: 0.015
IC50 [6]: 370 nM
IC50 [7]: 60 nM
AUC(0-inf) [8]: 1.8 µM·h
AUC(0-inf) [9]: 790 µM·h
half-life [10]: 9.8 h
Tmax [11]: 2 h
bioavailability [12]: 57%
concentration (Plasma [13]): 1700 nM
concentration (Plasma [14]): 100000 nM
Cp(f) (Plasma [24]): 65 nM
Cp(f) (Plasma [25]): 300 nM
Cp(f) (Plasma [26]): 370 nM
inhibition [27]: inactive
inhibition [28]: inactive
IC50 [29]: 37 nM
SMILES: N#Cc1cc(C(F)(F)F)ccc1N1CCOc2cc(S(=O)(=O)Nc3nccs3)c(F)cc21
IC50 [2]: 320 to 330 nM
Ratio [15]: 1.3
Ratio [16]: 3.6
Ratio [17]: 10
Ratio [18]: 16
Ratio [19]: 6
MPE (Rattus norvegicus): 39%
MPE (Mus musculus [20]): 5%
MPE (Mus musculus [21]): 45%
MPE (Mus musculus [22]): 71%
MPE (Mus musculus [23]): 80%
